In brackets after ≈: the same amount, converted by molar mass.
Columns and labels:
Format in all cases: functional
Staphylococcus aureus = test: In vitro antibacterial activity against Staphylococcus aureus ATCC 25293
How it was run: (§1)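 Broth microdilution MIC in Mueller–Hinton broth supplemented with 50% human serum; inoculum 5 × 10⁵ cfu/mL. MG1655 tolC is an efflux pump mutant.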

Enterobacter cloacae = test: In vitro antibacterial activity against Enterobacter cloacae ATCC 35030; how it was run: as §1
Escherichia coli [1] = test: In vitro antibacterial activity against Escherichia coli ATCC 25922; how it was run: as §1
Pseudomonas aeruginosa = test: In vitro antibacterial activity against Pseudomonas aeruginosa PA013; how it was run: as §1
Streptococcus pneumoniae = test: In vitro antibacterial activity against Streptococcus pneumoniae VSPN1005; how it was run: as §1
Escherichia coli [2] = test: Inhibitory activity against protein synthesis of Escherichia coli S30 by cell-free transcription/translation coupled assay
How it was run: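 Coupled transcription/translation in E. coli S30 extract with pGEMbgal DNA template; compounds preincubated with reaction mixture 10 min before template addition; after 1 h incubation ONPG added and β-galactosidase activity read at 420 nm.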

Escherichia coli [3] = test: In vitro antibacterial activity against Escherichia coli MG1655; how it was run: as §1
Klebsiella pneumoniae = test: In vitro antibacterial activity against Klebsiella pneumoniae […]; how it was run: as §1
Escherichia coli [4] = test: In vitro antibacterial activity against Escherichia coli MG1655 tolC; how it was run: as §1
Mus musculus = test: In vivo efficacy in Escherichia coli murine septicemia model
How it was run: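 Mice infected ip with approximately 1 × 10⁵ cfu E. coli ATCC25922; compound given iv at 1 and 5 h post-infection; survival followed for 7 days; ED₅₀ calculated by non-linear regression.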

SMILES | MIC (Staphylococcus aureus) [µg/mL] | MIC (Enterobacter cloacae) [µg/mL] | MIC (Escherichia coli [1]) [µg/mL] | MIC (Pseudomonas aeruginosa) [µg/mL] | MIC (Streptococcus pneumoniae) [µg/mL] | IC50 (Escherichia coli [2]) [µM] | MIC (Escherichia coli [3]) [µg/mL] | MIC (Klebsiella pneumoniae) [µg/mL] | MIC (Escherichia coli [4]) [µg/mL] | ED50 (Mus musculus) [mg/kg]
CN(CP(=O)(O)O)NC(=O)C[C@H](N)C[C@@H](O)CN | > 256 | > 256 | > 256 | > 256 | > 256 | > 80 | > 256 | > 256 | > 256 | 
CCCNC[C@H](O)C[C@@H](N)CC(=O)NN(C)CC(=O)O | > 256 | > 256 | > 256 | > 256 | > 256 | 20.3 | > 256 | > 256 | > 256 | 
CN(CP(C)(=O)O)NC(=O)C[C@H](N)C[C@@H](O)CN | > 256 | > 256 | > 256 | > 256 | > 256 | > 80 | > 256 | > 256 | > 256 | 
CC(C)C[C@H](N)C(=O)NC[C@H](O)C[C@@H](N)CC(=O)NN(C)CC(=O)O | 256 (≈ 708 µM) | 16 (≈ 44.3 µM) | 16 (≈ 44.3 µM) | 64 (≈ 177 µM) |  | 3.5 | 16 (≈ 44.3 µM) | 32 (≈ 88.5 µM) | 8 (≈ 22.1 µM) | 
CN(CC(=O)O)NC(=O)C[C@H](N)C[C@@H](O)CN=C(N)N | > 256 | > 256 | > 256 | > 256 |  | > 80 | > 256 | > 256 | 128 (≈ 441 µM) | 
CCNC[C@H](O)C[C@@H](N)CC(=O)NN(C)CC(=O)O | > 256 | 16 (≈ 57.9 µM) | 16 (≈ 57.9 µM) | 128 (≈ 463 µM) |  | 4.5 | 8 (≈ 29 µM) | 8 (≈ 29 µM) | 4 (≈ 14.5 µM) | 
NC[C@H](O)C[C@@H](N)CC(=O)NOCC(=O)O | > 256 | > 256 | > 256 | > 256 | > 256 | > 80 | > 256 | > 256 | > 256 | 
CN(Cc1nn[nH]n1)NC(=O)C[C@H](N)C[C@@H](O)CN | > 256 | > 256 | > 256 | > 256 | > 256 | > 80 | > 256 | > 256 | > 256 | 
NC[C@H](O)C[C@@H](N)CC(=O)NN1CCC[C@H]1C(=O)O | > 256 | > 256 | > 256 | > 256 | > 256 | > 80 | > 256 | > 256 | > 256 | 
CC(ONC(=O)C[C@H](N)C[C@@H](O)CN)C(=O)O (some centres undefined) | > 256 | > 256 | > 256 | > 256 | > 256 | > 80 | > 256 | > 256 | > 256 | 
CN(CC(=O)O)NC(=O)C[C@H](N)C[C@H](O)CCN | > 256 | > 256 | > 256 | > 256 | > 256 | > 80 | > 256 | > 256 | > 256 | 
CN(CC(=O)O)NC(=O)C[C@H](N)C[C@@H](O)CNCc1ccccc1 | > 128 | 64 (≈ 189 µM) | 64 (≈ 189 µM) | > 128 | 128 (≈ 378 µM) | 0.8 | 32 (≈ 94.6 µM) | 32 (≈ 94.6 µM) | 16 (≈ 47.3 µM) | 
CN(CC(=O)O)NC(=O)C[C@H](N)C[C@@H](O)CNC(N)=O | > 256 | > 256 | > 256 | > 256 |  | > 80 | > 256 | > 256 | > 256 | 
CN(CC(=O)O)NC(=O)C[C@H](N)C[C@@H](O)CCN | > 256 | > 256 | > 256 | > 256 | > 256 | > 80 | > 256 | > 256 | > 256 | 
NC[C@H](O)C[C@@H](N)CC(=O)NN1CCC[C@@H]1C(=O)O | > 256 | > 256 | > 256 | > 256 | > 256 | > 80 | > 256 | > 256 | > 256 | 
CC(C)CCCNC[C@H](O)C[C@@H](N)CC(=O)NN(C)CC(=O)O | > 256 | > 256 | > 256 | > 256 | > 256 | > 80 | > 256 | > 256 | > 256 | 

Second part, led by results:

MIC (Staphylococcus aureus) [µg/mL] | MIC (Enterobacter cloacae) [µg/mL] | MIC (Escherichia coli [1]) [µg/mL] | MIC (Pseudomonas aeruginosa) [µg/mL] | MIC (Streptococcus pneumoniae) [µg/mL] | IC50 (Escherichia coli [2]) [µM] | MIC (Escherichia coli [3]) [µg/mL] | MIC (Klebsiella pneumoniae) [µg/mL] | MIC (Escherichia coli [4]) [µg/mL] | SMILES | ED50 (Mus musculus) [mg/kg]
> 256 | > 256 | > 256 | > 256 | > 256 | > 80 | > 256 | > 256 | > 256 | CN(CC(=O)O)NC(=O)C[C@H](N)CC(O)CN1CCOCC1 (some centres undefined) | 
> 256 | > 256 | > 256 | > 256 | > 256 | > 80 | > 256 | > 256 | > 256 | CN(CC(=O)O)NC(=O)C[C@H](N)CC(O)CN1CCNCC1 (some centres undefined) | 
512 (≈ 2060 µM) | 128 (≈ 516 µM) | 128 (≈ 516 µM) | > 512 |  | 23.4 | 128 (≈ 516 µM) | 64 (≈ 258 µM) | 32 (≈ 129 µM) | CN(CC(=O)O)NC(=O)C[C@H](N)C[C@H](O)CN | 
> 256 | > 256 | > 256 | > 256 | > 256 | > 80 | > 256 | > 256 | > 256 | CN(CC(=O)O)NC(=O)C[C@H](N)CC(O)CN1CC[C@H](N)C1 (some centres undefined) | 
128 (≈ 488 µM) | 16 (≈ 61 µM) | 16 (≈ 61 µM) | 128 (≈ 488 µM) | 256 (≈ 976 µM) | 2.3 | 8 (≈ 30.5 µM) | 4 (≈ 15.2 µM) | 4 (≈ 15.2 µM) | CNC[C@H](O)C[C@@H](N)CC(=O)NN(C)CC(=O)O | 16.3
> 256 | > 256 | > 256 | > 256 | > 256 | > 80 | > 256 | > 256 | > 256 | CN(CC(=O)O)NC(=O)C[C@H](N)CC(O)CN1CC[C@@H](N)C1 (some centres undefined) | 
32 (≈ 129 µM) | 8 (≈ 32.2 µM) | 4 (≈ 16.1 µM) | 32 (≈ 129 µM) | 32 (≈ 129 µM) | 1 | 4 (≈ 16.1 µM) | 2 (≈ 8.06 µM) | 2 (≈ 8.06 µM) | CN(CC(=O)O)NC(=O)C[C@H](N)C[C@@H](O)CN [NEGAMYCIN] | 5.1
